From ChEMBL document CHEMBL1132302, “Identification of pharmacokinetically stable 3, 10-dibromo-8-chlorobenzocycloheptapyridine farnesyl protein transferase inhibitors with potent enzyme and cellular activities” (J Med Chem, 1999)

Molecular target: T1, Protein farnesyltransferase (Homo sapiens, UniProt P49354+P49356)
Test: Inhibitory activity against Hras Farnesyltransferase (FPT).
Type: protein-complex assay
Details: not given

Row | IC50 | Compound
1 | 4.3 nM | O=C(CC1CCN(C(=O)Cn2cccc2)CC1)N1CCC([C@H]2c3ncc(Br)cc3CCc3cc(Cl)cc(Br)c32)CC1
2 | 0.8 nM | O=C(O)c1cncc(C(=O)N2CCC(CC(=O)N3CCC([C@H]4c5ncc(Br)cc5CCc5cc(Cl)cc(Br)c54)CC3)CC2)c1
3 | 17.1 nM | O=C(CC1CCN(S(=O)(=O)Cc2ccccc2)CC1)N1CCC([C@H]2c3ncc(Br)cc3CCc3cc(Cl)cc(Br)c32)CC1
4 | 2.2 nM | NC(=O)c1cncc(C(=O)N2CCC(CC(=O)N3CCC([C@H]4c5ncc(Br)cc5CCc5cc(Cl)cc(Br)c54)CC3)CC2)c1

Test system: not listed separately
Test: Maximum concentration (Cmax) using 20%aqueous hydroxypropyl-beta-cyclodextrin (HPbetaCD) as vehicle. compound was administered orally to nude mice at a dose of 25 mg/kg
Type: ADME, organism-based
Design: dose 25 mg/kg, route oral
Details: mouse, in vivo, po
In short: (§1)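 Nude mice were dosed at 25 mpk, intravenously or orally as the line states, in 20% aqueous hydroxypropyl-β-cyclodextrin or 0.4% aqueous methyl cellulose. Serum was sampled over 24 h. Each time point came from sera of different animals.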

Row | Cmax | Compound
5 | 2.92 µM | NCC(=O)N1CCC(CC(=O)N2CCC([C@H]3c4ncc(Br)cc4CCc4cc(Cl)cc(Br)c43)CC2)CC1
6 | 2.15 µM | O=C(CC1CCN(C(=O)Cn2cncn2)CC1)N1CCC([C@H]2c3ncc(Br)cc3CCc3cc(Cl)cc(Br)c32)CC1
7 | 3.6 µM | NS(=O)(=O)N1CCC(CC(=O)N2CCC([C@H]3c4ncc(Br)cc4CCc4cc(Cl)cc(Br)c43)CC2)CC1
8 | 1.3 µM | CS(=O)(=O)N1CCC(CC(=O)N2CCC([C@H]3c4ncc(Br)cc4CCc4cc(Cl)cc(Br)c43)CC2)CC1

Molecular target: T1, Protein farnesyltransferase
Test: Effect on Ras processing in Cos-1 monkey kidney cells expressing either H-Ras-Val 12-CVLS or H-Ras-Val12.
Type: functional, cell-based, Cercopithecidae
Details: not given
In short: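 Ras processing was tested in Cos-1 monkey kidney cells transiently expressing H-Ras-Val12-CVLS or H-Ras-Val12. IC50 values are single-point determinations.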

Row | IC50 | Compound
9 | < 10 nM | O=C(CC1CCN(C(=O)Cn2cncn2)CC1)N1CCC([C@H]2c3ncc(Br)cc3CCc3cc(Cl)cc(Br)c32)CC1
10 | 40 nM | CCN(CC)C(=O)CN1CCC(CC(=O)N2CCC([C@H]3c4ncc(Br)cc4CCc4cc(Cl)cc(Br)c43)CC2)CC1
11 | 140 nM | C[C@H](N)C(=O)N1CCC(CC(=O)N2CCC([C@H]3c4ncc(Br)cc4CCc4cc(Cl)cc(Br)c43)CC2)CC1
12 | 9 nM | O=C(CC1CCN(C(=O)Cn2cccc2)CC1)N1CCC([C@H]2c3ncc(Br)cc3CCc3cc(Cl)cc(Br)c32)CC1
13 | > 1000 nM | O=C(O)c1cncc(C(=O)N2CCC(CC(=O)N3CCC([C@H]4c5ncc(Br)cc5CCc5cc(Cl)cc(Br)c54)CC3)CC2)c1
14 | 350 nM | O=C(CC1CCN(S(=O)(=O)Cc2ccccc2)CC1)N1CCC([C@H]2c3ncc(Br)cc3CCc3cc(Cl)cc(Br)c32)CC1
15 | 21 nM | NC(=O)c1cncc(C(=O)N2CCC(CC(=O)N3CCC([C@H]4c5ncc(Br)cc5CCc5cc(Cl)cc(Br)c54)CC3)CC2)c1

Test system: not listed separately
Test: Area under curve was determined using 20%aqueous hydroxypropyl-beta-cyclodextrin (HPbetaCD) as vehicle. Compound was administered intravenously to nude mice at a dose of 25 mg/kg (run time 7 hr)
Type: ADME, organism-based
Design: dose 25 mg/kg, route intravenous
Details: mouse, in vivo, iv
In short: (§2)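 Nude mice received 25 mpk in 20% aqueous hydroxypropyl-β-cyclodextrin, by the route the line gives. Serum was collected over a shortened 7-h run rather than 24 h. Each time point used sera from different animals.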

Row | AUC at 7 h | Compound
16 | 10100 ng·h/mL | O=C(CC1CCN(C(=O)Cn2cncn2)CC1)N1CCC([C@H]2c3ncc(Br)cc3CCc3cc(Cl)cc(Br)c32)CC1

Test system: not listed separately
Test: (§3) Half life was administered by using 20%aqueous hydroxypropyl-beta-cyclodextrin (HPbetaCD) as vehicle to nude mice at a dose of 25mpk,
Type: ADME, organism-based
Details: mouse, in vivo, 25 mg/kg

Row | half-life | Compound
17 | 16.8 min | O=C(CC1CCN(C(=O)Cn2cncn2)CC1)N1CCC([C@H]2c3ncc(Br)cc3CCc3cc(Cl)cc(Br)c32)CC1

Test system: not listed separately
Test: Area under curve was determined using 20%aqueous hydroxypropyl-beta-cyclodextrin (HPbetaCD) as vehicle. Compound was administered orally to nude mice at a dose of 25 mg/kg
Type: organism-based
Design: dose 25 mg/kg
Details: not given
In short: as §1

Row | Compound | AUC
18 | NCC(=O)N1CCC(CC(=O)N2CCC([C@H]3c4ncc(Br)cc4CCc4cc(Cl)cc(Br)c43)CC2)CC1 | 5840 ng·h/mL
19 | NS(=O)(=O)N1CCC(CC(=O)N2CCC([C@H]3c4ncc(Br)cc4CCc4cc(Cl)cc(Br)c43)CC2)CC1 | 5600 ng·h/mL
20 | CS(=O)(=O)N1CCC(CC(=O)N2CCC([C@H]3c4ncc(Br)cc4CCc4cc(Cl)cc(Br)c43)CC2)CC1 | 950 ng·h/mL

Test system: not listed separately
Test: Area under curve was determined using 20%aqueous hydroxypropyl-beta-cyclodextrin (HPbetaCD) as vehicle. Compound was administered orally to nude mice at a dose of 25 mg/kg (run time 7 hr)
Type: ADME, organism-based
Design: dose 25 mg/kg, route oral
Details: mouse, in vivo, po
In short: as §2

Row | AUC at 7 h | Compound
21 | 1970 ng·h/mL | O=C(CC1CCN(C(=O)Cn2cncn2)CC1)N1CCC([C@H]2c3ncc(Br)cc3CCc3cc(Cl)cc(Br)c32)CC1

Test system: Mus musculus
Test: (§4) Bioavailability in mouse (nude) using 20% aqueous hydroxypropyl-beta-cyclodextrin (HPbetaCD) as vehicle 25 mg/kg
Type: organism-based
Details: not given

Row | Compound | bioavailability
22 | NCC(=O)N1CCC(CC(=O)N2CCC([C@H]3c4ncc(Br)cc4CCc4cc(Cl)cc(Br)c43)CC2)CC1 | 4.7%
23 | NS(=O)(=O)N1CCC(CC(=O)N2CCC([C@H]3c4ncc(Br)cc4CCc4cc(Cl)cc(Br)c43)CC2)CC1 | 22%
24 | CS(=O)(=O)N1CCC(CC(=O)N2CCC([C@H]3c4ncc(Br)cc4CCc4cc(Cl)cc(Br)c43)CC2)CC1 | 10%

Test system: NIH-3T3 (Mus musculus)
Test: inhibition of tumor colony formation in soft agar
Details: not given

Row | Compound | IC50
25 | O=C(CC1CCN(C(=O)Cn2cncn2)CC1)N1CCC([C@H]2c3ncc(Br)cc3CCc3cc(Cl)cc(Br)c32)CC1 | 110 nM
26 | CCN(CC)C(=O)CN1CCC(CC(=O)N2CCC([C@H]3c4ncc(Br)cc4CCc4cc(Cl)cc(Br)c43)CC2)CC1 | 300 nM
27 | CNC(=O)N1CCC(CC(=O)N2CCC([C@H]3c4ncc(Br)cc4CCc4cc(Cl)cc(Br)c43)CC2)CC1 | 100 nM
28 | O=C(O)CNC(=O)N1CCC(CC(=O)N2CCC([C@H]3c4ncc(Br)cc4CCc4cc(Cl)cc(Br)c43)CC2)CC1 | > 500 nM
29 | O=C(CC1CCN(C(=O)Cn2cccc2)CC1)N1CCC([C@H]2c3ncc(Br)cc3CCc3cc(Cl)cc(Br)c32)CC1 | 460 nM
30 | NS(=O)(=O)N1CCC(CC(=O)N2CCC([C@H]3c4ncc(Br)cc4CCc4cc(Cl)cc(Br)c43)CC2)CC1 | 200 nM
31 | O=C(O)c1cncc(C(=O)N2CCC(CC(=O)N3CCC([C@H]4c5ncc(Br)cc5CCc5cc(Cl)cc(Br)c54)CC3)CC2)c1 | > 500 nM
32 | NC(=O)c1cncc(C(=O)N2CCC(CC(=O)N3CCC([C@H]4c5ncc(Br)cc5CCc5cc(Cl)cc(Br)c54)CC3)CC2)c1 | 500 nM
33 | CCOC(=O)CNC(=O)N1CCC(CC(=O)N2CCC([C@H]3c4ncc(Br)cc4CCc4cc(Cl)cc(Br)c43)CC2)CC1 | 310 nM

Test system: not listed separately
Test: as §3
Type: organism-based
Details: not given

Row | Compound | T1/2
34 | NCC(=O)N1CCC(CC(=O)N2CCC([C@H]3c4ncc(Br)cc4CCc4cc(Cl)cc(Br)c43)CC2)CC1 | 84 min
35 | NS(=O)(=O)N1CCC(CC(=O)N2CCC([C@H]3c4ncc(Br)cc4CCc4cc(Cl)cc(Br)c43)CC2)CC1 | 90 min
36 | CS(=O)(=O)N1CCC(CC(=O)N2CCC([C@H]3c4ncc(Br)cc4CCc4cc(Cl)cc(Br)c43)CC2)CC1 | 31.8 min

Test system: not listed separately
Test: as §4
Type: ADME, organism-based
Details: nude, in vivo

Row | bioavailability | Compound
37 | 19.5% | O=C(CC1CCN(C(=O)Cn2cncn2)CC1)N1CCC([C@H]2c3ncc(Br)cc3CCc3cc(Cl)cc(Br)c32)CC1

Test system: not listed separately
Test: Maximum concentration (Cmax) using 20%aqueous hydroxypropyl-beta-cyclodextrin (HPbetaCD) as vehicle. compound was administered intravenously to nude mice at a dose of 25 mg/kg
Type: ADME, organism-based
Design: dose 25 mg/kg, route intravenous
Details: mouse, in vivo, iv
In short: as §1

Row | Cmax | Compound
38 | 80 µM | NCC(=O)N1CCC(CC(=O)N2CCC([C@H]3c4ncc(Br)cc4CCc4cc(Cl)cc(Br)c43)CC2)CC1
39 | 22.6 µM | O=C(CC1CCN(C(=O)Cn2cncn2)CC1)N1CCC([C@H]2c3ncc(Br)cc3CCc3cc(Cl)cc(Br)c32)CC1
40 | 30 µM | NS(=O)(=O)N1CCC(CC(=O)N2CCC([C@H]3c4ncc(Br)cc4CCc4cc(Cl)cc(Br)c43)CC2)CC1
41 | 30 µM | CS(=O)(=O)N1CCC(CC(=O)N2CCC([C@H]3c4ncc(Br)cc4CCc4cc(Cl)cc(Br)c43)CC2)CC1

Test system: not listed separately
Test: Area under curve was determined using 20%aqueous hydroxypropyl-beta-cyclodextrin (HPbetaCD) as vehicle. Compound was administered intravenously to nude mice at a dose of 25 mg/kg
Type: organism-based
Design: dose 25 mg/kg
Details: not given
In short: as §1

Row | Compound | AUC
42 | NCC(=O)N1CCC(CC(=O)N2CCC([C@H]3c4ncc(Br)cc4CCc4cc(Cl)cc(Br)c43)CC2)CC1 | 125000 ng·h/mL
43 | NS(=O)(=O)N1CCC(CC(=O)N2CCC([C@H]3c4ncc(Br)cc4CCc4cc(Cl)cc(Br)c43)CC2)CC1 | 26100 ng·h/mL
44 | CS(=O)(=O)N1CCC(CC(=O)N2CCC([C@H]3c4ncc(Br)cc4CCc4cc(Cl)cc(Br)c43)CC2)CC1 | 9520 ng·h/mL
